This note sets out measurements from ChEMBL document CHEMBL4251682, “Nitric Oxide Inhibitory Sesquiterpenoids and Its Dimers from Artemisia freyniana” (J Nat Prod, 2018).

For one data set, the system named is DU-145. As to the kind of experiment: Cytotoxicity against human DU145 cells by MTT assay. Format: functional, cell-based. The method in brief: (§1)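 MTT-based growth inhibition of HCT116 and DU145 cells following an established protocol, with taxol as positive control.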
Data set [1] relates to RAW264.7. As to the kind of experiment: Cytotoxicity against mouse RAW264.7 cells assessed as effect on cell viability at 50 uM by MTT assay. Format: cell-based. The following applies: raw264.7, 50 µM.
Another data set has as its system HCT-116. The data set can be described thus: Cytotoxicity against human HCT116 cells by MTT assay. It is filed as functional, cell-based. The method in brief:
as §1

The test system of data set [2] is RAW264.7. As to the kind of experiment: Inhibition of LPS-induced nitric oxide production in mouse RAW264.7 cells after 24 hrs by Griess assay. The following applies: RAW264.7, 24 h. It is filed as functional, cell-based.

On to `C=C(C(=O)O)[C@H]1C[C@@]23O[C@@]2(C)CCC[C@]3(C)C[C@@H]1OC(C)=O`, for which the IC50 in the data set with DU-145 and in the data set on HCT-116 was over 50 µM throughout. The Activity entry in the data set with RAW264.7 [1] is reported as “Non-Toxic”.
For the compound `C=C(C(=O)O)[C@@H]1CC=C2[C@H](O)CC[C@H](C)[C@@]2(C)C1`, the results for the IC50 with DU-145, with RAW264.7 [2] and in the data set on HCT-116 were over 50 µM, 18.9 µM and over 50 µM, respectively. Besides, the Activity result with RAW264.7 [1] was “Non-Toxic”.
With `C=C(C(=O)O)[C@@H]1C[C@@H]2O[C@@]23CCC[C@H](C)[C@@]3(C)C1`, the IC50 in the data set on DU-145 is over 50 µM; in the data set with RAW264.7 [2], 10.8 µM; with HCT-116, over 50 µM. In addition, the Activity result with RAW264.7 [1] is “Non-Toxic”.
`C[C@@H]1C[C@H]2[C@@H]3CCC4=CC(=O)C=C[C@]4(C)[C@@]3(F)[C@@H](O)C[C@]2(C)[C@@]1(O)C(=O)CO` [DEXAMETHASONE] had an IC50 with RAW264.7 [2] of 10.7 µM.
